Measurements as given in BindingDB's records for doi:10.1021/jm990049j (Dupont Pharmaceuticals, 2000).

Target: Integrin alpha-IIb/beta-3 (Homo sapiens, UniProt P08514+P05106)
Assay: Inhibition of aggregation of human gel-purified platelets (GPIIbIIIa GPP)
Procedure, shortened: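 Human platelets from healthy-volunteer platelet-rich plasma were gel-purified on sepharose and used at 2×10^8 platelets/mL with 1 mM CaCl2 and 1 mg/mL fibrinogen. Aggregation was measured with or without compound at several concentrations and IC50 calculated. Values are single determinations.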

Chain of Integrin alpha-IIb/beta-3 (P05106 27-788 limits assumed): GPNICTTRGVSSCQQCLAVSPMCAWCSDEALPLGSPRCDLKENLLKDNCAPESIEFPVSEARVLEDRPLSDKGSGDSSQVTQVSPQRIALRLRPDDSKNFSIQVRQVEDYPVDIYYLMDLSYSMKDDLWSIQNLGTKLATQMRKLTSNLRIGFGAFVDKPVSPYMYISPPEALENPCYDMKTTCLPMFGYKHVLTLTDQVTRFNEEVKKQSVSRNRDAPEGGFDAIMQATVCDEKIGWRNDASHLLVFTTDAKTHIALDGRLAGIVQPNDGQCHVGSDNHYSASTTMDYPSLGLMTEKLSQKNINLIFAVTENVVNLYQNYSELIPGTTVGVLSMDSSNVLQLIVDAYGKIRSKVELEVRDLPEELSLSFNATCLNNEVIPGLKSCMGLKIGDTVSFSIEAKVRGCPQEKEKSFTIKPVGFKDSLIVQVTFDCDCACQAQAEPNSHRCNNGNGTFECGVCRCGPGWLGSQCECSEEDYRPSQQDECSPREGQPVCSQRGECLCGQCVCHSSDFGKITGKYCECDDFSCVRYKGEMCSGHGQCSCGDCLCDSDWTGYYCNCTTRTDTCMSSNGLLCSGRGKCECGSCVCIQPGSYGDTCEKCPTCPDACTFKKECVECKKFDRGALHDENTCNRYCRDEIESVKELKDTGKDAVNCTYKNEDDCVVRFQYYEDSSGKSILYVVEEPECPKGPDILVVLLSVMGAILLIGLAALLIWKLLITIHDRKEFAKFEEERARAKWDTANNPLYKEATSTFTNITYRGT
Chain of Integrin alpha-IIb/beta-3 (P08514 32-887 limits assumed): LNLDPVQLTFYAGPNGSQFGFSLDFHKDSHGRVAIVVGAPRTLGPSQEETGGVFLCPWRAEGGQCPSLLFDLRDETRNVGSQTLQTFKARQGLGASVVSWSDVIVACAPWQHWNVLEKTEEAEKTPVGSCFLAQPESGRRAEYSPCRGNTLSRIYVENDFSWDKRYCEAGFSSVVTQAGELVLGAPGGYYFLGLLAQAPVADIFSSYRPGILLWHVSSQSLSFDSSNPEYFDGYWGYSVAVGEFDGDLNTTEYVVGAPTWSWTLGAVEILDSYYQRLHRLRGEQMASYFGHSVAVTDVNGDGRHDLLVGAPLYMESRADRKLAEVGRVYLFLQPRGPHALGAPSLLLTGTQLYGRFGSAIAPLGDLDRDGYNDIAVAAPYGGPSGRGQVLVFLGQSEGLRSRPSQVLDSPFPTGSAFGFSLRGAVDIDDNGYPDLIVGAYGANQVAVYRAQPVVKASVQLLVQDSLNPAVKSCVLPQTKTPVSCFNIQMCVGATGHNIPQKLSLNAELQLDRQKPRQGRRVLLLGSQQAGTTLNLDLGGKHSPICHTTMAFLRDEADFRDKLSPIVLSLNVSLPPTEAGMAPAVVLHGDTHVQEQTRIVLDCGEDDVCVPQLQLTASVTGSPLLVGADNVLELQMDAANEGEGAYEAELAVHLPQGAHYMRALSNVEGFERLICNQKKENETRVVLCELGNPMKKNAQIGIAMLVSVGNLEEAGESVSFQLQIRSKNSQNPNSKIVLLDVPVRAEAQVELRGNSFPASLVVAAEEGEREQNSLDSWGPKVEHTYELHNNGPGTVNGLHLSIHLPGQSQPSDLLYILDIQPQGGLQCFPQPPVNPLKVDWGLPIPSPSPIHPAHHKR
Chain of Integrin alpha-IIb/beta-3 (P08514 891-1039 limits assumed): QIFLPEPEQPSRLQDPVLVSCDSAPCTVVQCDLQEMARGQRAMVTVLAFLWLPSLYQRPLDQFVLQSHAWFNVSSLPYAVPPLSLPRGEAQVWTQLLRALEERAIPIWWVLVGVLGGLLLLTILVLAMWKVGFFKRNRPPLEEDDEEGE

Compound | IC50 [nM]
Cc1cc(C)c(S(=O)(=O)N[C@H](CNC(=O)c2ccc3c(cnn3CCCNc3ncc[nH]3)c2)C(=O)O)c(C)c1 | 5000
O=C(NC[C@H](NS(=O)(=O)c1c(Cl)cccc1Cl)C(=O)O)c1ccc2c(cnn2CCCNc2ncc[nH]2)c1 [2-(2,6-Dichloro-benzenesulfonylamino)-3-({1-[3-(1H-imidazol-2-ylamino)-propyl]-1H-indazole-5-carbonyl}-amino)-propionic acid] | 12
Cc1cccc(C)c1S(=O)(=O)N[C@@H](CNC(=O)c1ccc2c(cnn2CCCNc2ncc[nH]2)c1)C(=O)O [2-(2,6-Dimethyl-benzenesulfonylamino)-3-({1-[3-(1H-imidazol-2-ylamino)-propyl]-1H-indazole-5-carbonyl}-amino)-propionic acid] | 74
O=C(NC[C@H](NS(=O)(=O)c1ccc(Cl)c(Cl)c1)C(=O)O)c1ccc2c(cnn2CCCNc2ncc[nH]2)c1 [2-(3,4-Dichloro-benzenesulfonylamino)-3-({1-[3-(1H-imidazol-2-ylamino)-propyl]-1H-indazole-5-carbonyl}-amino)-propionic acid] | 790
CC(=O)Nc1ccc(S(=O)(=O)N[C@@H](CNC(=O)c2ccc3c(cnn3CCCNc3ncc[nH]3)c2)C(=O)O)cc1 [2-(4-Acetylamino-benzenesulfonylamino)-3-({1-[3-(1H-imidazol-2-ylamino)-propyl]-1H-indazole-5-carbonyl}-amino)-propionic acid] | 400
CC(C)(C)c1ccc(S(=O)(=O)N[C@@H](CNC(=O)c2ccc3c(cnn3CCCNc3ncc[nH]3)c2)C(=O)O)cc1 [2-(4-tert-Butyl-benzenesulfonylamino)-3-({1-[3-(1H-imidazol-2-ylamino)-propyl]-1H-indazole-5-carbonyl}-amino)-propionic acid] | 2000
CCCCS(=O)(=O)N[C@@H](CNC(=O)c1ccc2c(cnn2CCCNc2ccccn2)c1)C(=O)O [2-(Butane-1-sulfonylamino)-3-({1-[3-(pyridin-2-ylamino)-propyl]-1H-indazole-5-carbonyl}-amino)-propionic acid] | 9000
O=C(NC[C@H](NS(=O)(=O)c1ccccc1)C(=O)O)c1ccc2c(cnn2CCCNc2ncc[nH]2)c1 [2-Benzenesulfonylamino-3-({1-[3-(1H-imidazol-2-ylamino)-propyl]-1H-indazole-5-carbonyl}-amino)-propionic acid] | 34
O=C(NC[C@H](NS(=O)(=O)c1ccccc1)C(=O)O)c1ccc2c(cnn2CCCNc2ccccn2)c1 [2-Benzenesulfonylamino-3-({1-[3-(pyridin-2-ylamino)-propyl]-1H-indazole-5-carbonyl}-amino)-propionic acid] | 290
O=C(N[C@@H](CNC(=O)c1ccc2c(cnn2CCCNc2ccccn2)c1)C(=O)O)OCc1ccccc1 [2-Benzyloxycarbonylamino-3-({1-[3-(pyridin-2-ylamino)-propyl]-1H-indazole-5-carbonyl}-amino)-propionic acid] | > 10000
CC(C)COC(=O)N[C@@H](CNC(=O)c1ccc2c(cnn2CCCNc2ccccn2)c1)C(=O)O [2-Isobutoxycarbonylamino-3-({1-[3-(pyridin-2-ylamino)-propyl]-1H-indazole-5-carbonyl}-amino)-propionic acid] | 25000
Cc1cc(C)c(S(=O)(=O)N[C@@H](CNC(=O)c2ccc3c(cnn3CCC(=O)Nc3ncc[nH]3)c2)C(=O)O)c(C)c1 [3-({1-[2-(1H-Imidazol-2-ylcarbamoyl)-ethyl]-1H-indazole-5-carbonyl}-amino)-2-(2,4,6-trimethyl-benzenesulfonylamino)-propionic acid] | 4000
Cc1cc(C)c(S(=O)(=O)N[C@@H](CNC(=O)c2ccc3c(cnn3CCCNc3ncc[nH]3)c2)C(=O)O)c(C)c1 [3-({1-[3-(1H-Imidazol-2-ylamino)-propyl]-1H-indazole-5-carbonyl}-amino)-2-(2,4,6-trimethyl-benzenesulfonylamino)-propionic acid] | 21
COc1ccc(S(=O)(=O)N[C@@H](CNC(=O)c2ccc3c(cnn3CCCNc3ncc[nH]3)c2)C(=O)O)cc1 [3-({1-[3-(1H-Imidazol-2-ylamino)-propyl]-1H-indazole-5-carbonyl}-amino)-2-(4-methoxy-benzenesulfonylamino)-propionic acid] | 410
O=C(NC[C@H](NS(=O)(=O)c1ccc(C(F)(F)F)cc1)C(=O)O)c1ccc2c(cnn2CCCNc2ncc[nH]2)c1 [3-({1-[3-(1H-Imidazol-2-ylamino)-propyl]-1H-indazole-5-carbonyl}-amino)-2-(4-trifluoromethyl-benzenesulfonylamino)-propionic acid] | 4400
O=C(NC[C@H](NS(=O)(=O)c1ccc2ccccc2c1)C(=O)O)c1ccc2c(cnn2CCCNc2ncc[nH]2)c1 [3-({1-[3-(1H-Imidazol-2-ylamino)-propyl]-1H-indazole-5-carbonyl}-amino)-2-(naphthalene-2-sulfonylamino)-propionic acid] | 81
O=C(NC[C@H](NS(=O)(=O)Nc1ccccc1)C(=O)O)c1ccc2c(cnn2CCCNc2ccccn2)c1 [3-[1-[3-(N-Pyridin-2ylamino)propyl]indazol-5-ylcarbonylamino]-2(S)-(phenylaminosulfonylamino) propionic acid] | 7800
O=C(NC[C@H](NS(=O)(=O)NCc1ccccc1)C(=O)O)c1ccc2c(cnn2CCCNc2ccccn2)c1 [3-[1-[3-(N-Pyridin-2ylamino)propyl]indazol-5-ylcarbonylamino]-2(S)-(phenylmethylaminosulfonylamino) propionic acid] | 8100

More lines, in order of falling IC50, values ahead:

IC50 [nM] | Compound
41000 | Cc1cc(C)c(S(=O)(=O)N[C@@H](CC(=O)Nc2ccc3c(cnn3CCCNc3ccccn3)c2)C(=O)O)c(C)c1 [N-{1-[3-(Pyridin-2-ylamino)-propyl]-1H-indazol-5-yl}-2-(2,4,6-trimethyl-benzenesulfonylamino)-succinamic acid]
36000 | Cc1cc(C)c(NS(=O)(=O)N[C@@H](CNC(=O)c2ccc3c(cnn3CCCNc3ccccn3)c2)C(=O)O)c(C)c1 [3-[1-[3-(N-Pyridin-2ylamino)propyl]indazol-5-ylcarbonylamino]-2(S)-(2,4,6-trimethylphenylaminosulfonylamino) propionic acid]
1000 | O=C(N[C@@H](CNC(=O)c1ccc2c(cnn2CCCNc2ncc[nH]2)c1)C(=O)O)OCc1ccccc1 [2-Benzyloxycarbonylamino-3-({1-[3-(1H-imidazol-2-ylamino)-propyl]-1H-indazole-5-carbonyl}-amino)-propionic acid]
260 | O=C(NC[C@H](NS(=O)(=O)c1ccc(Cl)cc1)C(=O)O)c1ccc2c(cnn2CCCNc2ncc[nH]2)c1 [2-(4-Chloro-benzenesulfonylamino)-3-({1-[3-(1H-imidazol-2-ylamino)-propyl]-1H-indazole-5-carbonyl}-amino)-propionic acid]
220 | Cc1cc(C)c(S(=O)(=O)N[C@@H](CNC(=O)c2ccc3c(cnn3CCCNc3ccccn3)c2)C(=O)O)c(C)c1 [3-({1-[3-(Pyridin-2-ylamino)-propyl]-1H-indazole-5-carbonyl}-amino)-2-(2,4,6-trimethyl-benzenesulfonylamino)-propionic acid]
130 | O=C(NC[C@H](NS(=O)(=O)c1ccc(-c2ccccc2)cc1)C(=O)O)c1ccc2c(cnn2CCCNc2ncc[nH]2)c1 [2-(Biphenyl-4-sulfonylamino)-3-({1-[3-(1H-imidazol-2-ylamino)-propyl]-1H-indazole-5-carbonyl}-amino)-propionic acid]
83 | Cc1ccc(S(=O)(=O)N[C@@H](CNC(=O)c2ccc3c(cnn3CCCNc3ncc[nH]3)c2)C(=O)O)cc1 [3-({1-[3-(1H-Imidazol-2-ylamino)-propyl]-1H-indazole-5-carbonyl}-amino)-2-(toluene-4-sulfonylamino)-propionic acid]
74 | Cc1cc(-c2ccccc2)cc(C)c1S(=O)(=O)N[C@@H](CNC(=O)c1ccc2c(cnn2CCCNc2ncc[nH]2)c1)C(=O)O [2-(3,5-Dimethyl-biphenyl-4-sulfonylamino)-3-({1-[3-(1H-imidazol-2-ylamino)-propyl]-1H-indazole-5-carbonyl}-amino)-propionic acid]
66 | Cc1cc(C)c(S(=O)(=O)N[C@@H](CNC(=O)c2ccc3c(cnn3CCCNC3=NCCCN3)c2)C(=O)O)c(C)c1 [3-({1-[3-(1,4,5,6-Tetrahydro-pyrimidin-2-ylamino)-propyl]-1H-indazole-5-carbonyl}-amino)-2-(2,4,6-trimethyl-benzenesulfonylamino)-propionic acid]
57 | Cc1cc(C)c(S(=O)(=O)N[C@@H](CNC(=O)c2ccc3c(cnn3CCCNC3=NCCN3)c2)C(=O)O)c(C)c1 [3-({1-[3-(4,5-Dihydro-1H-imidazol-2-ylamino)-propyl]-1H-indazole-5-carbonyl}-amino)-2-(2,4,6-trimethyl-benzenesulfonylamino)-propionic acid]
39 | O=C(NC[C@H](NS(=O)(=O)c1cccc2ccccc12)C(=O)O)c1ccc2c(cnn2CCCNc2ncc[nH]2)c1 [3-({1-[3-(1H-Imidazol-2-ylamino)-propyl]-1H-indazole-5-carbonyl}-amino)-2-(naphthalene-1-sulfonylamino)-propionic acid]
